How the values were obtained:
Gamma-secretase = assay: Inhibition of Gamma-secretase in human IMR-32 cells after 2 hrs by ELISA assay; type: cell-based
Method in brief: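 γ-Secretase came from IMR-32 cell membranes, and compound was first diluted in DMSO. Reaction at 37 °C was started with MBPC-125 Swedish substrate, run for 2 h, then stopped with SDS. Cleaved substrate was measured by Aβ40-specific ELISA. Values are means of three experiments.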

Mus musculus [1] = assay: Reduction of cortical abeta40 level in FVB mouse at 3 mg/kg, po after 3 hrs; type: functional; set-up: scale not given: the % may be the effect or the level left
[2] = Oxidative metabolic stability in mouse liver microsomes at 1 uM after 30 mins in presence of 1 mM NADPH; type: ADME, Microsome; settings: liver microsomes, read-out: Stability
Method in brief: (§1)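 Oxidative stability: compound at 1 µM incubated 30 min at 37 °C in phosphate buffer with liver microsomes (0.5 mg/ml protein) plus 1 mM NADPH. Percent parent remaining reported. Human or mouse microsomes per line.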

[3] = Metabolic stability in human liver microsomes at 2 uM after 30 mins in presence of 1 mM UDPGA; type: ADME, Microsome; settings: read-out: Stability
Method in brief: (§2)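 Glucuronidation stability: 2 µM compound incubated 30 min at 37 °C in phosphate buffer with liver microsomes (0.5 mg protein), 1 mM UDPGA, 100 mM MgCl2 and 25 µg/mL alamethicin. Read-out is percent parent compound remaining. Human or mouse microsomes per line.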

[4] = Solubility in HBSS buffer at 20 mM at pH 7.4 after 1 hr; type: physicochemical
Method in brief: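 20 mM DMSO stocks serially diluted in DMSO, then diluted 1:200 into HBSS pH 7.4. After 1 h incubation, plates read on a solubility scanner.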

[5] = Apparent permeability from apical to basolateral side in MDCK2 cells at 5 uM after 120 mins; type: ADME, cell-based, Canis lupus familiaris, MDCK-II; settings: dog, MDCK
Method in brief: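 Compound at 5 µM in mHBSS pH 7.4 applied to MDCK II cell monolayers for 120 min at 37 °C. Apical and basolateral chambers sampled and analysed by LC/MS/MS.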

Mus musculus [6] = assay: Reduction of cortical abeta40 level in FVB mouse at 30 mg/kg, po after 3 hrs; type: functional; set-up: scale not given: the % may be the effect or the level left
[7] = Oxidative metabolic stability in human liver microsomes at 1 uM after 30 mins in presence of 1 mM NADPH; type: ADME, Microsome; settings: liver microsomes, read-out: Stability; method in brief: as §1
[8] = Metabolic stability in mouse liver microsomes at 2 uM after 30 mins in presence of 1 mM UDPGA; type: ADME, Microsome; settings: read-out: Stability; method in brief: as §2

Molecule `C[C@@H]1c2c[nH]nc2-c2cc(F)ccc2N1S(=O)(=O)c1ccc(Cl)cc1` has an IC50 (Gamma-secretase) of 0.62 nM, an Activity (Mus musculus [1]) of 7% and a remaining at 0.5 h, 1 µM [2] of 7%. For the same molecule, the remaining at 0.5 h, 2 µM [3] was 77%, the solubility at 1 h [4] was > 100 µM and the Papp A→B at 2 h, 5 µM [5] was 19.8 ×10⁻⁶ cm/s. The Activity (Mus musculus [6]) was 37%, the remaining at 0.5 h, 1 µM [7] was 1% and the remaining at 0.5 h, 2 µM [8] was 91%.

— ChEMBL document CHEMBL1155356, “Design, synthesis, and structure-activity relationship of novel orally efficacious pyrazole/sulfonamide based dihydroquinoline gamma-secretase inhibitors” (Bioorg Med Chem Lett, 2009)
